Measured values: ChEMBL document CHEMBL1155832, “Design, synthesis, and biological evaluation of antiviral agents targeting flavivirus envelope proteins” (J Med Chem, 2008)
pEC50: −log10 of the molar value.

Key:
[1] = system: Yellow fever virus; experiment: Antiviral activity against IRES-luciferase tagged Yellow fever virus in BHK15 cells assessed as reduction of luciferase activity after 36 hrs; assay type: functional, organism-based; conditions: BHK15, 36 h
[2] = Cytotoxicity against BHK15 cells assessed as cell viability after 36 hrs by MTT assay; assay type: cell-based, Mesocricetus auratus; conditions: hamster, bhk15, 36 h
[3] = Therapeutic index, ratio of CC50 for BHK15 cells to EC50 IRES-luciferase tagged Yellow fever virus; assay type: cell-based; conditions: hamster, read-out: Ratio CC50/EC50
[4] = system: Yellow fever virus; experiment: Antiviral activity against IRES-luciferase tagged Yellow fever virus in BHK15 cells assessed as reduction of luciferase activity at 50 uM after 36 hrs; assay type: functional; conditions: BHK15, 36 h
How it was run: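 Primary screen of the YFV-IRES-Luc (YFV 17D reporter) infection at MOI 0.1 in confluent BHK-15 cells. Compound was given at a single 50 µM concentration for ~36 h at 37 °C, 5% CO2. Percent inhibition came from lysate firefly luciferase luminescence versus DMSO-treated infected cells. Over 50% inhibition counted as active.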

[5] = system: dengue virus type 2; experiment: Antiviral activity against Dengue virus 2 16681 in BHK15 cells at 50 uM after 48 hrs by immunofluorescence assay; assay type: functional; conditions: Dengue virus, 16681, BHK15, 48 h
How it was run: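 Den-2 strain 16681 added to BHK monolayers at MOI 0.025 for 1 h at room temperature, then washed with PBS. Overlaid with MEM + 2.5% FBS containing compound at 50 µM and kept at 34 °C for 48 h. Fixed cells were stained with anti-dengue capsid antibody (2 h), a TRITC secondary and DAPI. Infected versus total cells were counted in three random fields per well to give percent inhibition.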

Row | Compound | pEC50 [1] | CC50 [2] [µM] | selectivity ratio [3] | inhibition at 50 µM [4] [%] | inhibition at 50 µM [5] [%]
1 | C/C(=N\NC(=N)N)c1ccc(NC(=O)Nc2ccc(/C(C)=N/NC(=N)N)cc2)cc1 | 4.89 | 398 | 30.6 | – | –
2 | c1ccc(-c2cc(-c3ccccc3)[nH]n2)cc1 | 4.36 | 123 | 2.8 | – | –
3 | COC(=O)c1sc(-c2ccc(Cl)cc2)nc1C(Br)Br | 6.05 | 153 | 170 | 99 | 99
4 | COC(=O)c1sc(-c2ccc(Cl)cc2)nc1C | < 4.30 | – | – | – | –
5 | Nc1ccccc1SCc1csc(-c2cccnc2)n1 | < 4.30 | – | – | – | –
6 | COC(=O)c1sc(N(Cc2ccc(C(C)=O)cc2)Cc2ccc(C(C)=O)cc2)nc1C | 4.60 | 200 | 8 | – | –
7 | CC(=O)c1ccc(CN(Cc2ccc(C(C)=O)cc2)c2nc(C)c(C(=O)NCc3ccc(Cl)cc3Cl)s2)cc1 | < 4.30 | – | – | – | –
8 | COC(=O)c1sc(N(Cc2ccc(C(C)=O)cc2)C(C)=O)nc1C | < 4.30 | – | – | – | –
9 | Nc1ccccc1SCc1csc(-c2ccc(Cl)cc2)n1 | 4.51 | 61 | 2 | – | –
10 | COC(=O)c1sc(-c2ccncc2)nc1C | < 4.30 | – | – | – | –
11 | Cc1nc(-n2nc(-c3ccccc3)cc2-c2ccccc2)sc1C(=O)Oc1ccc(I)cc1 | < 4.30 | – | – | – | –
12 | Cc1nc(-n2nc(-c3ccccc3)cc2-c2ccccc2)sc1C(=O)NCc1ccc(Cl)c(Cl)c1 | 5.30 | 186 | 37 | – | –
13 | Cc1nc(-n2nc(-c3ccccc3)cc2-c2ccccc2)sc1C(=O)/C=C/c1ccc(Cl)c(Cl)c1 | 4.29 | 70 | 1.37 | – | –
14 | Nc1ccccc1SCc1csc(-c2ccccc2)n1 | 4.34 | 119 | 2.6 | – | –
15 | Nc1ccc(SCc2csc(-c3ccccc3Cl)n2)cc1 | 4.40 | 131 | 3.2 | – | –
16 | COC(=O)c1sc(NC(=O)Nc2ccc(/C(C)=N/NC(N)=O)cc2)nc1C | < 4.30 | – | – | – | –
17 | CC(=O)c1ccc(NC(=O)Nc2nc(C)c(C(=O)NCc3ccc(Cl)cc3Cl)s2)cc1 | < 4.30 | – | – | – | –
18 | Cc1nc(-n2nc(-c3ccccc3)cc2-c2ccccc2)sc1C(=O)OCC12CC3CC(CC(C3)C1)C2 | < 4.30 | – | – | – | –
19 | Cc1csc(-c2ccc(Cl)cc2)n1 | < 4.30 | – | – | – | –
20 | C/C(=N\NC(N)=O)c1ccc(NC(=O)Nc2nc(C)c(C(=O)NCc3ccc(Cl)cc3Cl)s2)cc1 | < 4.30 | – | – | – | –

Row | Compound | pEC50 [1] | CC50 [2] [µM] | selectivity ratio [3] | inhibition at 50 µM [4] [%] | inhibition at 50 µM [5] [%]
21 | C/C(=N\NC(=N)N)c1ccc(NC(=O)Nc2nc(C)c(C(=O)NCc3ccc(Cl)cc3Cl)s2)cc1 | 4.42 | 154 | 4.1 | – | –
22 | Cc1nc(-c2ccc(Cl)cc2)sc1C(=O)OCC12CC3CC(CC(C3)C1)C2 | < 4.30 | – | – | – | –
23 | Cc1nc(-n2nc(-c3ccccc3)cc2-c2ccccc2)sc1C(=O)OC(C)C | < 4.30 | – | – | – | –
24 | Nc1ccc(SCc2csc(-c3ccccc3)n2)cc1 | 4.43 | 155 | 4.2 | – | –
25 | Nc1ccc(SCc2csc(-c3cccnc3)n2)cc1 | < 4.30 | – | – | – | –
26 | Clc1ccc(-c2nc(CSc3cccc(Cl)c3)cs2)cc1 | < 4.30 | – | – | – | –
27 | CCOC(=O)c1sc(-n2nc(-c3ccccc3)cc2-c2ccccc2)nc1C | < 4.30 | – | – | – | –
28 | ClCc1csc(-c2ccc(Cl)cc2)n1 | < 4.30 | – | – | – | –
29 | Cc1nc(-n2nc(-c3ccccc3)cc2-c2ccccc2)sc1C(=O)O | < 4.30 | – | – | – | –
30 | Cc1nc(-c2ccc(Cl)cc2)sc1C(=O)NCc1ccc(Cl)c(Cl)c1 | < 4.30 | – | – | – | –
31 | Nc1ccccc1SCc1csc(-c2ccccc2Cl)n1 | 4.34 | 133 | 2.9 | – | –
32 | COC(=O)c1sc(NC(=O)Nc2ccc(/C(C)=N/NC(=N)N)cc2)nc1C | < 4.30 | – | – | – | –
33 | Cc1nc(-n2nc(-c3ccccc3)cc2-c2ccccc2)sc1C(=O)OCc1ccc(I)cc1 | < 4.30 | – | – | – | –
34 | CC(=O)c1ccc(NC(=O)Nc2nc(C)c(C(=O)NCc3ccc(Cl)c(Cl)c3)s2)cc1 | 4.43 | 138 | 3.7 | – | –
35 | COC(=O)c1sc(-c2ccccc2)nc1C | < 4.30 | – | – | – | –
36 | CC(=O)c1ccc(NC(=O)Nc2nc(C)c(C(=O)O)s2)cc1 | < 4.30 | – | – | – | –
37 | Nc1ccc(SCc2csc(-c3ccc(Cl)cc3)n2)cc1 | 4.54 | 151 | 5.2 | – | –
38 | CCCCCCCCOC(=O)c1sc(-n2nc(-c3ccccc3)cc2-c2ccccc2)nc1C | < 4.30 | – | – | – | –
39 | COC(=O)c1sc(NC(=O)Nc2ccc(C(C)=O)cc2)nc1C | 4.86 | 155 | 11.2 | – | –
